In ChEMBL document CHEMBL3774321, “Systematic diversification of benzylidene heterocycles yields novel inhibitor scaffolds selective for Dyrk1A, Clk1 and CK2” (Eur J Med Chem, 2016) one finds IC50, inhibition and half-life data, which are given here for four compounds.

Series [1] concerns the target Protein kinase C beta type (Homo sapiens, UniProt P05771). In words: Inhibition of PKCbeta (unknown origin) incubated for 15 mins in presence of [gamma-32P]ATP. A digest of the protocol:
(§1)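 Purified recombinant kinase assayed with 100 μM ATP. Values averaged from at least two independent determinations.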

The target of series [2] is T1, Dual specificity tyrosine-phosphorylation-regulated kinase 1A (Homo sapiens, UniProt Q13627). The series is described as follows: Inhibition of recombinant human N-terminal His6-tagged DYRK1A catalytic domain expressed in Escherichia coli BL21(DE3) cells using KKISGRLSPIMTEQ-NH2 as substrate incubated for 15 mins in presence of [gamma-32P]ATP.
The target of series [3] is T2, Dual specificity tyrosine-phosphorylation-regulated kinase 2 (Homo sapiens, UniProt Q92630).
T2 sequence (Q92630 whole entry): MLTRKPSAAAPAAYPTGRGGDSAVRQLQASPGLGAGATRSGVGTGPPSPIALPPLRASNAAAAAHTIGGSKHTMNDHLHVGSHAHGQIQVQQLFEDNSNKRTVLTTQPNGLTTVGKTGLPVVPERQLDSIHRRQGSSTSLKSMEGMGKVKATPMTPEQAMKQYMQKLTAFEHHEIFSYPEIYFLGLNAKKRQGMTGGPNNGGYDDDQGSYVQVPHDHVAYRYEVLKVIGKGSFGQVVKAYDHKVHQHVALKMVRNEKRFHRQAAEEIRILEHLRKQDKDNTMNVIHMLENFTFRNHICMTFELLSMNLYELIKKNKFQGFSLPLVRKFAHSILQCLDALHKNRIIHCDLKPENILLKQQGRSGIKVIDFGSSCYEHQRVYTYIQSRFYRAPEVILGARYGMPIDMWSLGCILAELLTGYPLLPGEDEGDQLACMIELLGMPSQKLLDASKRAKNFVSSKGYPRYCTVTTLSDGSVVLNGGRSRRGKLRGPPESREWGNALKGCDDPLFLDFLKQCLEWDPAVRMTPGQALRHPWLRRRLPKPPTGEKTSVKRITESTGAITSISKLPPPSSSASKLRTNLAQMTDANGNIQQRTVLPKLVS
The series is described as follows: Inhibition of recombinant human N-terminal GST-tagged DYRK2 expressed in Escherichia coli BL21(DE3) cells using KKISGRLSPIMTEQ-NH2 as substrate incubated for 15 mins in presence of [gamma-32P]ATP. The note with it: read-out: IC50. A digest of the protocol: (§2)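 Purified recombinant kinase with 100 µM ATP. IC50 values are averages of at least two independent determinations.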

The next series concerns the target Casein kinase II (Homo sapiens, UniProt P19784+P67870+P68400). In words: Inhibition of CK2 (unknown origin) using RRRDDDSDDD-NH2 as susbtrate incubated for 15 mins in presence of [gamma-32P]ATP. Type of series: protein-complex assay.
Series [4] deals with Dual specificity protein kinase CLK1 (Homo sapiens, UniProt P49759). The series is described as follows: Inhibition of recombinant human GST-tagged CLK1 catalytic domain (129 to 484 residues) expressed in Escherichia coli using GRSRSRSRSRSRSRSR as substrate incubated for 15 mins in presence of [gamma-32P]ATP. A digest of the protocol:
as §2

Series [5] addresses Epidermal growth factor receptor (Homo sapiens, UniProt P00533). The series is described as follows: Inhibition of EGFR (unknown origin) incubated for 15 mins in presence of [gamma-32P]ATP. The following applies: read-out: IC50. In a few lines:
as §1

Series [6] addresses Dual specificity tyrosine-phosphorylation-regulated kinase 1B (Homo sapiens, UniProt Q9Y463). In words: Inhibition of full length recombinant human GST-tagged DYRK1B expressed in insect cells using KKISGRLSPIMTEQ-NH2 as substrate incubated for 15 mins in presence of [gamma-32P]ATP.
The target of series [7] is Phosphatidylinositol 4,5-bisphosphate 3-kinase catalytic subunit delta isoform (Homo sapiens, UniProt O00329). In words: Inhibition of PI3K p110delta (unknown origin).
Series [8] has as its target T3, Phosphatidylinositol 4,5-bisphosphate 3-kinase catalytic subunit alpha isoform (Homo sapiens, UniProt P42336). The series is described as follows: Inhibition of PI3K p110alpha (unknown origin) at 1 uM relative to control. In a few lines: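 Single-point screen at 1 μM compound. Percent inhibition is the mean of two separate measurements, each run in duplicate.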

The target of series [9] is T1, Dual specificity tyrosine-phosphorylation-regulated kinase 1A. In words: Inhibition of tetracycline-inducible EGFP-DYRK1A (unknown origin) expressed in HEK293 cells coexpressing full length human EGFP-tau protein assessed as reduction in tau-Thr212 phosphorylation incubated overnight by immunoblotting assay. For orientation: Immunoblotting shows a protein as a band on a membrane.

In series [10] the target is T3, Phosphatidylinositol 4,5-bisphosphate 3-kinase catalytic subunit alpha isoform. The series is described as follows: Inhibition of PI3K p110alpha (unknown origin).
Series [11] can be described thus: Half life in rat plasma at 1 uM by LC-MS/MS analysis. The format is ADME, cell-free. A digest of the protocol:
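Pooled heparinized rat plasma incubated with 1 μM compound at 37 °C, sampled at 0, 5, 15, 30, 60 and 120 min. Reaction stopped with 5 volumes cold acetonitrile containing internal standard. Remaining compound quantified by LC-MS/MS. Half-life given as mean of two experiments.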

Series [12] deals with Phosphatidylinositol 4-phosphate 3-kinase C2 domain-containing subunit beta (Homo sapiens) (UniProt O00750). The series is described as follows: Inhibition of PI3K-C2beta (unknown origin) at 5 uM relative to control.
Series [13] deals with T3, Phosphatidylinositol 4,5-bisphosphate 3-kinase catalytic subunit alpha isoform. In words: Inhibition of PI3K p110alpha (unknown origin) at 5 uM relative to control.
Series [14] addresses T4, Serine/threonine-protein kinase haspin (Homo sapiens) (UniProt Q8TF76).
T4 sequence (whole entry): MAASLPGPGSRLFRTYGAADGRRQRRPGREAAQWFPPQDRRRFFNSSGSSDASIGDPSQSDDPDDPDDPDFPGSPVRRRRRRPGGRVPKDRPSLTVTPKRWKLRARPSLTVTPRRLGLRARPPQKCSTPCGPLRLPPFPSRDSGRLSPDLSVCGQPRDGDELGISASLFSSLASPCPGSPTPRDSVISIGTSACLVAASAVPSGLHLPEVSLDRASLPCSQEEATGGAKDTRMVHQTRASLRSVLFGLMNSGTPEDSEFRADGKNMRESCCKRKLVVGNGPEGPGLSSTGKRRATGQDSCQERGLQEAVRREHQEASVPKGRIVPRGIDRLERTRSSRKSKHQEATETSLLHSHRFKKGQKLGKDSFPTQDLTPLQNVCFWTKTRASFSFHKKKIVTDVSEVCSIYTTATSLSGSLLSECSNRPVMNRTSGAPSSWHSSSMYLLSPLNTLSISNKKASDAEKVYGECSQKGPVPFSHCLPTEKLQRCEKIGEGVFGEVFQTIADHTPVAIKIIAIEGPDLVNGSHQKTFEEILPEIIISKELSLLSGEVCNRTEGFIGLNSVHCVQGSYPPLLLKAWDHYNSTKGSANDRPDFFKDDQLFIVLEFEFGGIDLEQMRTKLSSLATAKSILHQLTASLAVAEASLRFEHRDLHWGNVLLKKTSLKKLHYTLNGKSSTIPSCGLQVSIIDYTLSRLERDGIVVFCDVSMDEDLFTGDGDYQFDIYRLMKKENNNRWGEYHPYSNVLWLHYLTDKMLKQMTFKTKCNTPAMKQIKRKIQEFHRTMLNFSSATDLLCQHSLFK
In words: Inhibition of Haspin (unknown origin) at 5 uM relative to control.

In series [15] the target is Phosphatidylinositol 4,5-bisphosphate 3-kinase catalytic subunit gamma isoform (Homo sapiens, UniProt P48736). In words: Inhibition of PI3K p110gamma (unknown origin) at 5 uM relative to control.

Chain of Dual specificity tyrosine-phosphorylation-regulated kinase 1B (Q9Y463 whole entry, canonical isoform): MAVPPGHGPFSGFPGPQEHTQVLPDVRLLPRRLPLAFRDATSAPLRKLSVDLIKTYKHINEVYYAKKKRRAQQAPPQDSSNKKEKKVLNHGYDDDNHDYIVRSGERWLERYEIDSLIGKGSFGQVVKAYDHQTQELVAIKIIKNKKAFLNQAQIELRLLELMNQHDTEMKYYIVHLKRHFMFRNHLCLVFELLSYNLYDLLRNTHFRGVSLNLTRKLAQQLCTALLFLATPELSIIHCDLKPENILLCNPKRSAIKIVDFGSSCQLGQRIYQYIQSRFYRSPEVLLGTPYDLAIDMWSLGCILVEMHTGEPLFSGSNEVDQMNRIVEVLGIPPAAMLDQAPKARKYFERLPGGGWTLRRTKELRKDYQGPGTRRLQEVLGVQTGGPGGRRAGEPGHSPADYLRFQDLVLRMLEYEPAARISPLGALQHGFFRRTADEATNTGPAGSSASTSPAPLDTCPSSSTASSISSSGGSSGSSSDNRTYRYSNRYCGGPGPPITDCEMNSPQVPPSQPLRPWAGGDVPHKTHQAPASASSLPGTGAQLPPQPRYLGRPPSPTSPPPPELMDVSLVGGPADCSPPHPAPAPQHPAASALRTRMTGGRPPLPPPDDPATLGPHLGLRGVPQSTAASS
Chain of Dual specificity protein kinase CLK1 (P49759 whole entry, the tested form may be a part): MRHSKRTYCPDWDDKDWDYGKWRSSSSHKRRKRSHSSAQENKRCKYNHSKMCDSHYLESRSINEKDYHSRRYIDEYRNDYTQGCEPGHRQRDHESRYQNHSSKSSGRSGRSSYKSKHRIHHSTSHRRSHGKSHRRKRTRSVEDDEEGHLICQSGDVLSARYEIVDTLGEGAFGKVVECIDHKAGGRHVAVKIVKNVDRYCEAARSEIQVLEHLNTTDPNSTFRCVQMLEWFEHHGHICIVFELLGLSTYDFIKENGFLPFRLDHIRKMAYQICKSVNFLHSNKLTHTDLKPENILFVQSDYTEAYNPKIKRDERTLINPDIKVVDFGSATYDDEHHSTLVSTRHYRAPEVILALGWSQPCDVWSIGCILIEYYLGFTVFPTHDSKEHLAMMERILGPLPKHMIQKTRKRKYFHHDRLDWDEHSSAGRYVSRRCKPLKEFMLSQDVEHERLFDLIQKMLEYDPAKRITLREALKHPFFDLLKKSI
Chain of Protein kinase C beta type (P05771 whole entry): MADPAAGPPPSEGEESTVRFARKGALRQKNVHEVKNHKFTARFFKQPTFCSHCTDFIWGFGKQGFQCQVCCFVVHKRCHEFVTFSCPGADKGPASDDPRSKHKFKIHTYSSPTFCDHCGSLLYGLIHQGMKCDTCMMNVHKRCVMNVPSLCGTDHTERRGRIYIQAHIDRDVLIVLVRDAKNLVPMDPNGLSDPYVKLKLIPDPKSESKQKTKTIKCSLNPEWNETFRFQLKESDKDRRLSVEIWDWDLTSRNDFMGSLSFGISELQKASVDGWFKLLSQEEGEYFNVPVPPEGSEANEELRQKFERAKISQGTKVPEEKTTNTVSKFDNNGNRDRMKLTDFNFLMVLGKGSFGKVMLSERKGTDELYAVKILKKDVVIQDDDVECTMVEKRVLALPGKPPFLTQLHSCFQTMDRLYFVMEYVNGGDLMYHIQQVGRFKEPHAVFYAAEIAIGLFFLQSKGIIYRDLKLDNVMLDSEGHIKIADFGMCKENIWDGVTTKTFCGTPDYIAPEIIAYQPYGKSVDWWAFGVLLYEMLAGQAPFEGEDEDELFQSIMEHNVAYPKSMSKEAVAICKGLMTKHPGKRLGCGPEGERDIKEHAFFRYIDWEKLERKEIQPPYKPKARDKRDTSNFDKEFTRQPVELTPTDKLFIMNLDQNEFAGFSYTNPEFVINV
T3 sequence (P42336 whole entry, canonical isoform): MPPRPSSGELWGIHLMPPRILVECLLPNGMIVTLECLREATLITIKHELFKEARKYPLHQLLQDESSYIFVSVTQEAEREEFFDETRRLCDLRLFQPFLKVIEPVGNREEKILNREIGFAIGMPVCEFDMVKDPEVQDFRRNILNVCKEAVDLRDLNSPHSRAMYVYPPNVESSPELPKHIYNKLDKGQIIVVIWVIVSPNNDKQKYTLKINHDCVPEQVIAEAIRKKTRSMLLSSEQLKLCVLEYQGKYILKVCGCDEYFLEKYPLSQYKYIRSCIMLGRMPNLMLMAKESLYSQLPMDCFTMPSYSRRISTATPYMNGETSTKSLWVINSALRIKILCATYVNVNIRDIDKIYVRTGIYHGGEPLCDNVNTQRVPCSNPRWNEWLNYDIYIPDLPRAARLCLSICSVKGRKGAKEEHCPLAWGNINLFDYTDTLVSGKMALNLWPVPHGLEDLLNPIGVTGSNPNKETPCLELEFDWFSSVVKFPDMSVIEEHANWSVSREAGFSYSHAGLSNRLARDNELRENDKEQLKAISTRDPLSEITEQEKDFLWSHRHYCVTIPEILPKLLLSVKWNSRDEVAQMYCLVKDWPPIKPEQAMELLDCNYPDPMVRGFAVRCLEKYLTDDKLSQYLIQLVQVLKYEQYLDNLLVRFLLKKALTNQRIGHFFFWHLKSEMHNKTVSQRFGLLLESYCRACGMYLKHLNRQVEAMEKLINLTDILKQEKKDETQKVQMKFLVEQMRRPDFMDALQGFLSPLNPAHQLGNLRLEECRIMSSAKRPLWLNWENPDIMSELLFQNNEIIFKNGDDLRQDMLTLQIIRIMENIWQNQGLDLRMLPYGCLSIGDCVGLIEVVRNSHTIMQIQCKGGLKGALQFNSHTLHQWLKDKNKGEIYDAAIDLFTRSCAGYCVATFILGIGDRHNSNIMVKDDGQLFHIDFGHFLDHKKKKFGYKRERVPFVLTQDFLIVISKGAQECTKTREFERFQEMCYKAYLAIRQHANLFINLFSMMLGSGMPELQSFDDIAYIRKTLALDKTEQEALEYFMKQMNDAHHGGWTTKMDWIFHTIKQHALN
Chain of Epidermal growth factor receptor (P00533 whole entry): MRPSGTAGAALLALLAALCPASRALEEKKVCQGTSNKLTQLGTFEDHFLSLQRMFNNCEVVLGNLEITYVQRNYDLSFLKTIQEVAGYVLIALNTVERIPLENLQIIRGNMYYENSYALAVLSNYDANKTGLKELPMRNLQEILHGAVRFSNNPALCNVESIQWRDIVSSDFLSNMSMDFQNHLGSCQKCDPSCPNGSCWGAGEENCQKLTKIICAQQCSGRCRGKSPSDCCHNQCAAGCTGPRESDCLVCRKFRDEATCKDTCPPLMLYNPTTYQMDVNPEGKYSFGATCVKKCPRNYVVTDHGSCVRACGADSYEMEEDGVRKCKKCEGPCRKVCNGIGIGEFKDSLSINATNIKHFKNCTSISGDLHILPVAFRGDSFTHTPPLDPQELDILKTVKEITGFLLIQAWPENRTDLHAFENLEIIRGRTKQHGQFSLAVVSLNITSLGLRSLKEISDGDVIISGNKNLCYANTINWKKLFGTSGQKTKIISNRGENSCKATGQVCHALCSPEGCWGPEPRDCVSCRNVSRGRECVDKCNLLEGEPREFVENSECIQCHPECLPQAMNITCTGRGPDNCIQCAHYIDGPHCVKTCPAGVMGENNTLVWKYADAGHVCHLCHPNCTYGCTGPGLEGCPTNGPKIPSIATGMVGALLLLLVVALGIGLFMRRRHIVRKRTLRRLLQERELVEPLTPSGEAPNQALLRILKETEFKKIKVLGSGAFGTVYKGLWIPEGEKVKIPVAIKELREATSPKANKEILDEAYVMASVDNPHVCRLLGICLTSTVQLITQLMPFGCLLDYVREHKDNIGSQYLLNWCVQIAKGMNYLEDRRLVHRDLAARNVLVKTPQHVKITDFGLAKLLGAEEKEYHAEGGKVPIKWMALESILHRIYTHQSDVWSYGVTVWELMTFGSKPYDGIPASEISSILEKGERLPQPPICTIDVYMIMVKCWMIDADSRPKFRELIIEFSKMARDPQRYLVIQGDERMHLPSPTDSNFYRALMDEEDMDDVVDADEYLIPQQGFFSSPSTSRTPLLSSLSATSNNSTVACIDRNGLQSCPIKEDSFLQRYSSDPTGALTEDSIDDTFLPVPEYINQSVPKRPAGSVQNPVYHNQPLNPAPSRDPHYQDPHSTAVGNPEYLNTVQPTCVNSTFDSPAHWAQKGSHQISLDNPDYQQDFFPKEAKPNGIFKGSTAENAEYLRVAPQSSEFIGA
Chain of Casein kinase II (P67870 whole entry, the tested form may be a part): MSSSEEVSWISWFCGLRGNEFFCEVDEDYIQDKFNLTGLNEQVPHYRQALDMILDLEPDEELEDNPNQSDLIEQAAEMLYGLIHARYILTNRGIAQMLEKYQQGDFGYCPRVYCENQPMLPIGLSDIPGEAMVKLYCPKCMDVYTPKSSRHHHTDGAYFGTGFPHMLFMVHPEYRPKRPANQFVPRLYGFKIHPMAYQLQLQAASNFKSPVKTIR
Chain of Casein kinase II (P68400 whole entry, the tested form may be a part): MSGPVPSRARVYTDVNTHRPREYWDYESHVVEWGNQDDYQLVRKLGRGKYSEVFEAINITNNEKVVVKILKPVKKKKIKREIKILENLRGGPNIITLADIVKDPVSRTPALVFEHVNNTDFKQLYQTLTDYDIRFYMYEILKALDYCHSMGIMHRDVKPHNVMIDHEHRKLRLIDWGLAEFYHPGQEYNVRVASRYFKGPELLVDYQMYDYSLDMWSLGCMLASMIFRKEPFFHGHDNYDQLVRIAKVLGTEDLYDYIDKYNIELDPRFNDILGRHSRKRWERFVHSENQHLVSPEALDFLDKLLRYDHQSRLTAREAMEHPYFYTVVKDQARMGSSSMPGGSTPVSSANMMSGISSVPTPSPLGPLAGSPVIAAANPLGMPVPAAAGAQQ
Chain of Casein kinase II (P19784 whole entry, the tested form may be a part): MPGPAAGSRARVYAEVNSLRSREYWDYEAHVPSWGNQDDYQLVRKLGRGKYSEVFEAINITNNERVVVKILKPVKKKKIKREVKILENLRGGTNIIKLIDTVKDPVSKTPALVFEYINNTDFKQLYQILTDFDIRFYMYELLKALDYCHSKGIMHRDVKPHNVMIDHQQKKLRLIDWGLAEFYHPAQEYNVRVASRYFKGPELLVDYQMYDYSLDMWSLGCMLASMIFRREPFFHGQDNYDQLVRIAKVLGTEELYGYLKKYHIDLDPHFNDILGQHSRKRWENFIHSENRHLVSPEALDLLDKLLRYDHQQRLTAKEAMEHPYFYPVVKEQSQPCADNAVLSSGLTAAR

With `O=C1NC(=S)S/C1=C\c1ccc2ncccc2c1`, the IC50 in series [1] (read-out: IC50) was > 10 µM; in series [2], 0.02 µM; in [3], 0.06 µM; on Casein kinase II it was 0.04 µM; in series [4] it was 0.2 µM; in series [5], > 10 µM. The IC50 was 0.06 µM in series [6], 0.0161 µM in [7], 1.4 µM in [9] and 0.0026 µM in series [10]. This compound also showed an inhibition in series [8] of 100%.
For `O=C1NC(=S)S/C1=C\c1ccc2ncsc2c1`, the IC50 in series [1] (read-out: IC50) is 9.2 µM; in series [2] it was 0.04 µM; in series [3], 0.2 µM; at Casein kinase II it was 0.06 µM; in [4] it was 0.1 µM; in series [5] it was > 10 µM. Moreover, the IC50 in series [6] came to 0.07 µM; in [7] it was 0.0124 µM; in [9], 2.1 µM; in series [10], 0.0022 µM. The half-life at 1 µM in series [11] is 1.68 h. Moreover, the inhibition in series [8] came out at 98%.
On to `O=C1OCC/C1=C\c1ccc2ncsc2c1`, for which the inhibition in [12] was 13%; in [13], 90%; in series [14] it was 75%; in [15], 79%. For the same compound, the IC50 result is “Not Active” in [1]; 0.13 µM in series [2]; 0.06 µM in series [3]; > 10 µM on Casein kinase II; > 10 µM in series [4]; > 10 µM in series [5]. Also, the half-maximal inhibitory concentration (IC50) came out at 1.05 µM in series [6] and 0.2 µM in [9]. This compound also returned a half-life at 1 µM in series [11] of 3.1 h.
`CC1C/C(=C\c2ccc3c(c2)CCO3)C(=O)O1` (stereo not given): the inhibition in [12] was 8%; in series [13], 84%; in series [14], 43%; in series [15] it was 75%. Further, the 50% inhibitory concentration (IC50) result in [1] is “Not Active”; in series [2], 0.17 µM; in [3], 0.43 µM; on Casein kinase II it was > 10 µM; in series [4] it was > 10 µM; in [5], > 10 µM. Also, the IC50 in series [6] was 2.64 µM; in series [9], 2.1 µM; in [10] it was 0.65 µM. In addition, the half-life at 1 µM in series [11] was > 2 h.

In general, IC50 refers to the concentration that gives 50% inhibition. The inhibition is the drop in the measured response relative to a control, in per cent. A high value points to a response far below the control. What is called half-life is how long it takes for the measured level to halve. A high value points to slow loss.
